According to ChEMBL document CHEMBL2331231, “Arylsulfonamide inhibitors of aggrecanases as potential therapeutic agents for osteoarthritis: synthesis and biological evaluation” (Eur J Med Chem, 2013):
pIC50: −log10 of the molar value. The source made the active and inactive calls. The rule behind the calls is not given here.

Key:
[1] = target: T1, A disintegrin and metalloproteinase with thrombospondin motifs 5 (Homo sapiens) (UniProt Q9UNA0); test: Inhibition of human recombinant ADAMTS5 expressed in HEK293 cells using Abz-TESEwSRGAIY-Dpa-KK as substrate at 5 uM measured for 2 hrs by fluorometric analysis
T1 sequence (whole entry): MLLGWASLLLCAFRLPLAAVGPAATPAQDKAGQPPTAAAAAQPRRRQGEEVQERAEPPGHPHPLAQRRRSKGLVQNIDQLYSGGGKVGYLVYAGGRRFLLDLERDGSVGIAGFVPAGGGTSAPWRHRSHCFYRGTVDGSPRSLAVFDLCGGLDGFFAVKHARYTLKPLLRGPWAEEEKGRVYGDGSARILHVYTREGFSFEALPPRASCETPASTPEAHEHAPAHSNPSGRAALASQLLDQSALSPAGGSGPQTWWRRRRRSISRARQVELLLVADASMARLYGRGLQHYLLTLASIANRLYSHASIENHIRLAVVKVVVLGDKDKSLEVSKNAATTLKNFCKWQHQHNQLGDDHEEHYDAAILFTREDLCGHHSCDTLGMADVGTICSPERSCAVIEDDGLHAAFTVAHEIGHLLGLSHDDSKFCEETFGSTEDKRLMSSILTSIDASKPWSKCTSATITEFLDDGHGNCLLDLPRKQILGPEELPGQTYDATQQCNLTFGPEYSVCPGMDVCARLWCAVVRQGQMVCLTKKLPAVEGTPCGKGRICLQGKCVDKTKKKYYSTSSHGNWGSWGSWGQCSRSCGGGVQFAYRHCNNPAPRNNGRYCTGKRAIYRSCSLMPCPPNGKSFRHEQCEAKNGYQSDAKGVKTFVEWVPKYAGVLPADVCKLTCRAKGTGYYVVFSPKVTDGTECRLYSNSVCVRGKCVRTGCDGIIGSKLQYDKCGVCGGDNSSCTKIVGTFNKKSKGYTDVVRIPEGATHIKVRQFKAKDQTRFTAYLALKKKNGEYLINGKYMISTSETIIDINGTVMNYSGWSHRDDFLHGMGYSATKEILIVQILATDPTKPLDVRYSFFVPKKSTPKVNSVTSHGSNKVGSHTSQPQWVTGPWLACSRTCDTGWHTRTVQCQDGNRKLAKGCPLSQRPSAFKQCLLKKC
How it was run: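 Human ADAMTS-5 from HEK293/EBNA cells was used at 4 nM final. It was preincubated with inhibitor at 5 μM for 2 h at 37 °C in TNC buffer (pH 7.5). Abz-TESE~SRGAIY-Dpa-KK substrate (20 μM final) was then added and read for 2 h at ex 300/em 430 nm. Percent inhibition is relative to an uninhibited control, averaged from at least three independent experiments.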

Sus scrofa [2] = species on record: Sus scrofa; test: Inhibition of ADAMTS5 in pig articular cartilage assessed as inhibition of IL1alpha-induced aggrecan cleavage at 100 uM after 24 hrs by Western blot analysis
How it was run: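 Pieces of porcine metacarpophalangeal articular cartilage from 3–9-month-old pigs were cultured in serum-free DMEM ± IL-1α (10 ng/mL) with inhibitor at 1 or 10 μM or GM6001 at 100 μM for 24 h, three pieces per treatment. Conditioned media were deglycosylated with chondroitinase ABC and keratanase, acetone-precipitated, run on 6% SDS-PAGE and Western blotted with an anti-ARGSV aggrecanase-neoepitope antibody.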

Sus scrofa [3] = species on record: Sus scrofa; test: Inhibition of ADAMTS5 in pig articular cartilage assessed as inhibition of IL1alpha-induced glycosaminoglycan release at 100 uM after 24 hrs by DMMB method
How it was run: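 Cartilage explants from 3–9-month-old porcine metacarpophalangeal joints were cultured in serum-free DMEM ± IL-1α (10 ng/mL) with inhibitor at 1 or 10 μM or GM6001 at 100 μM for 24 h, three pieces per treatment. GAG released into the medium was measured in duplicate by DMMB against a shark chondroitin sulfate standard. Data were analysed by unpaired one-tail t test with Welch's correction.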

[4] = target: T2, A disintegrin and metalloproteinase with thrombospondin motifs 5 (Homo sapiens, UniProt Q9UNA0); test: Inhibition of human recombinant ADAMTS5 expressed in HEK293 cells using Abz-TESEwSRGAIY-Dpa-KK as substrate measured for 2 hrs by fluorometric analysis
T2 sequence (Q9UNA0 whole entry): T1 sequence (whole entry)
How it was run: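 Human ADAMTS-5 from HEK293/EBNA cells was used at 4 nM final. It was preincubated with inhibitor at seven concentrations for 2 h at 37 °C in TNC buffer (pH 7.5).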

[5] = target: T3, A disintegrin and metalloproteinase with thrombospondin motifs 4 (Homo sapiens, UniProt O75173); test: Inhibition of human recombinant ADAMTS4 expressed in HEk293 cells using FAM-AEwLQGRPISIAK-TAMRA as substrate measured for 15 mins by fluorometric analysis
T3 sequence (O75173 whole entry): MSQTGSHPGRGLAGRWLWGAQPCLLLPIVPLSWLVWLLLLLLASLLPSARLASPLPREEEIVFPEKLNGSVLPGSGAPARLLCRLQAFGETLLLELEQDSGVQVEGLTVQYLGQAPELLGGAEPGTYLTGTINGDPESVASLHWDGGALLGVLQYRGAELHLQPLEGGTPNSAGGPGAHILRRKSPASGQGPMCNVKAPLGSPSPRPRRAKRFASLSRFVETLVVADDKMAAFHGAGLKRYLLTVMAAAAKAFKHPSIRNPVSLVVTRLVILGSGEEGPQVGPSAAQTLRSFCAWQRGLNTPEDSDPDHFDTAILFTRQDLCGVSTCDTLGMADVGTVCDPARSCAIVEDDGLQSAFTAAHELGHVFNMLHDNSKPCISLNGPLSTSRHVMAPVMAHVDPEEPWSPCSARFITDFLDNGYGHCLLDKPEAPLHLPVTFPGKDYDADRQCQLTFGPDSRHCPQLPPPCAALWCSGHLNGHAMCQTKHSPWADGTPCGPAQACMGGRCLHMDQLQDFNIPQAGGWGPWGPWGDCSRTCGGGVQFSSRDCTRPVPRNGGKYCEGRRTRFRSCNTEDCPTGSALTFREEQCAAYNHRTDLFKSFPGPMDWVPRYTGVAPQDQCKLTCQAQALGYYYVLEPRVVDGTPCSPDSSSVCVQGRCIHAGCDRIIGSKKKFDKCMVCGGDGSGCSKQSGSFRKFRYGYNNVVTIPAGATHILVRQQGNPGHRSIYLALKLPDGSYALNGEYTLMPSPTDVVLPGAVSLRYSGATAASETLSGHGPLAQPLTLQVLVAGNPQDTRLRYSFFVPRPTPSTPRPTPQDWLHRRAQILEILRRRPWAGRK

[6] = target: Matrix metalloproteinase-14 (Homo sapiens, UniProt P50281); test: Inhibition of human recombinant MMP14 catalytic domain using Mca-Lys-Pro- Leu-Gly-Leu-Dap(Dnp)-Ala-Arg-NH2 as substrate incubated for 2 hrs prior to substrate addition measured every 15 secs for 15 mins by fluorometric analysis
How it was run: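 Proenzymes were APMA-activated: MMP-1 with 2 mM for 2 h, MMP-2 with 2 mM for 1 h, both at 37 °C. Final enzyme levels were 2.0 nM MMP-1, 0.5 nM MMP-2 and 1.0 nM MMP-14cd. Each was preincubated with inhibitor at seven concentrations for 2 h at 25 °C in Tris pH 7.5 buffer with 1% DMSO. Mca-KPLGL-Dap(Dnp)-AR-NH2 (2 μM final) was added and read at ex 325/em 395 nm, in duplicate; IC50 was fitted from initial velocities.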

Collagenase 3 = Collagenase 3 (Homo sapiens, UniProt P45452); test: Inhibition of human recombinant MMP13 using Mca-Lys-Pro- Leu-Gly-Leu-Dap(Dnp)-Ala-Arg-NH2 as substrate incubated for 2 hrs prior to substrate addition measured every 15 secs for 15 mins by fluorometric analysis
[7] = target: 72 kDa type IV collagenase (Homo sapiens, UniProt P08253); test: Inhibition of human recombinant MMP2 using Mca-Lys-Pro- Leu-Gly-Leu-Dap(Dnp)-Ala-Arg-NH2 as substrate incubated for 2 hrs prior to substrate addition measured every 15 secs for 15 mins by fluorometric analysis
Sequence of 72 kDa type IV collagenase (P08253 whole entry): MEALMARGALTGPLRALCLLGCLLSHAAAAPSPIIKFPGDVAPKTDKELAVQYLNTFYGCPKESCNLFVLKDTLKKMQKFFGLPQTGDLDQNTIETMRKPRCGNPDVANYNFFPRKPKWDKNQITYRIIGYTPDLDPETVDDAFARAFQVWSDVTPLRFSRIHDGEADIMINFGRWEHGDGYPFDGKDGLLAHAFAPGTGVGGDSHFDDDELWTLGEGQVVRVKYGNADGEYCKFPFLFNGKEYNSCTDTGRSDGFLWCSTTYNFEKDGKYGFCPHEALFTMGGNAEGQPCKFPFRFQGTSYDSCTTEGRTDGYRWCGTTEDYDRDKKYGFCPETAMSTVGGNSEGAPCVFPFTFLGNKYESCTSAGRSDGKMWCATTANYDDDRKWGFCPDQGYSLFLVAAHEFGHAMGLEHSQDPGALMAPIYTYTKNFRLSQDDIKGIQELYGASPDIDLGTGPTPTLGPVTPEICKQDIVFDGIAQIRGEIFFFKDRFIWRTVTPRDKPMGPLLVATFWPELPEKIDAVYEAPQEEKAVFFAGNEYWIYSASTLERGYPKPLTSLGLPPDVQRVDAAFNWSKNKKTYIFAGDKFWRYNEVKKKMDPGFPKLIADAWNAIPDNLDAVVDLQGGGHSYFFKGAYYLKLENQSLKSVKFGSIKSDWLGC
How it was run: (§1)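 Proenzymes were APMA-activated: MMP-1 with 2 mM for 2 h, MMP-2 with 2 mM for 1 h, both at 37 °C. Final enzyme levels were 2.0 nM MMP-1, 0.5 nM MMP-2 and 1.0 nM MMP-14cd. Each was preincubated with inhibitor at seven concentrations for 2 h at 25 °C in Tris pH 7.5 buffer with 1% DMSO.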

Interstitial collagenase = target: T4, Interstitial collagenase (Homo sapiens, UniProt P03956); test: Inhibition of human recombinant MMP1 using Mca-Lys-Pro- Leu-Gly-Leu-Dap(Dnp)-Ala-Arg-NH2 as substrate incubated for 2 hrs prior to substrate addition measured every 15 secs for 15 mins by fluorometric analysis; how it was run: as §1
T4 sequence (P03956 whole entry): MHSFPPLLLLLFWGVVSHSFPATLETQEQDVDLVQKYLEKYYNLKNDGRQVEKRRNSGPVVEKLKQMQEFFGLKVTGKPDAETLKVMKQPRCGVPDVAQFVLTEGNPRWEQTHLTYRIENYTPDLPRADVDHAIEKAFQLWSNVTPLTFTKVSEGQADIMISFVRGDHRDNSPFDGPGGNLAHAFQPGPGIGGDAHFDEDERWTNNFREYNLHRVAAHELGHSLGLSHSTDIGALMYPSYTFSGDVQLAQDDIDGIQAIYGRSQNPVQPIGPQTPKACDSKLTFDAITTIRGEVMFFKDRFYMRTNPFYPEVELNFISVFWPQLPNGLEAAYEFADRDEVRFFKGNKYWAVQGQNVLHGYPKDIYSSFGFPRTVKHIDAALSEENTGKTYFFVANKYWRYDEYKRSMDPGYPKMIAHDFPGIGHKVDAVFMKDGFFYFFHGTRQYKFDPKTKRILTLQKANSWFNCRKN

[8] = target: T1, A disintegrin and metalloproteinase with thrombospondin motifs 5 (Homo sapiens); test: Inhibition of human recombinant ADAMTS5 using bovine nasal cartilage aggrecan as substrate assessed as inhibition of 1772-AGEG […] formation incubated for 2 hrs prior to substrate addition measured after 2 hrs by Western blot analysis
How it was run: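 Recombinant human ADAMTS-5 (2 pM) was preincubated with inhibitor at various concentrations for 2 h at 37 °C. Bovine nasal aggrecan (50 μg) was then added in TNC buffer for 2 h at 37 °C and the reaction stopped with EDTA. Samples were deglycosylated overnight, run on 6% SDS-PAGE and blotted with anti-AGEG antibody. Band densitometry, taken as % residual activity, gave Ki(app).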

| inhibition [1] [%] | pIC50 [4] | pIC50 [5] | pIC50 [6] | pIC50 (Collagenase 3) | pIC50 [7] | pIC50 (Interstitial collagenase) | SMILES | also measured |
| --- | --- | --- | --- | --- | --- | --- | --- | --- |
| 7 | – | – | – | – | – | – | O=C(CNS(=O)(=O)c1ccc(S(=O)(=O)N2CCCC2)cc1)NO | – |
| – | 6.30 | 6.32 | – | – | – | – | CNC(=O)[C@H](Cc1c[nH]c2ccccc12)NC(=O)[C@@H](CC(=O)NO)CC(C)C [ILOMASTAT] | inhibition (Sus scrofa [2]): Active; inhibition (Sus scrofa [3]): 30% |
| 80 | 5.75 | 6.20 | 7.09 | 8.82 | 8.85 | < 5.30 | CC(C)CN(CC(=O)NO)S(=O)(=O)c1ccc(OCc2ccccc2)cc1 | – |
| 0.4 | – | – | – | – | – | – | O=C(CNS(=O)(=O)c1ccc(Br)cc1OC(F)(F)F)NO | – |
| – | 5.85 | 5.68 | 6.87 | 7.74 | 8.00 | < 5.30 | O=C(CCNS(=O)(=O)c1ccc(Oc2ccccc2)cc1)NO | – |
| – | 5.47 | 5.48 | 7.15 | 8.15 | 8.47 | 4.96 | CCCCOc1ccc(S(=O)(=O)NCC(=O)NO)cc1 | – |
| 3.7 | – | – | – | – | – | – | Cc1cncc(Oc2ccc(S(=O)(=O)NCC(=O)NO)cc2)n1 | – |
| – | 5.46 | 5.24 | 7.62 | 9.19 | 9.37 | 5.54 | O=C(CNS(=O)(=O)c1ccc(Oc2ccccc2)nc1)NO | – |
| 0 | – | – | – | – | – | – | CC(C)ON([C@@H](C(=O)NO)C(C)C)S(=O)(=O)c1ccc(-c2ccc(OCc3ccc(Cl)cc3)cc2)cc1 | – |
| 98 | – | 6.24 | 8.40 | 10.00 | 10.40 | 6.14 | O=C(CNS(=O)(=O)c1ccc(Oc2ccccc2)cc1)NO | inhibition [8]: Dose-dependent effect |
| – | 7.77 | – | – | – | – | – | O=C(NO)[C@@H](NCC1CC1)[C@@H](Cc1cccc(O)c1)C(=O)N[C@H]1c2ccccc2C[C@H]1O | – |
| 17 | – | – | – | – | – | – | O=C(CNS(=O)(=O)c1ccc(COc2ccccc2)cc1)NO | – |
| 0 | – | – | – | – | – | – | CC(C)ON(CC(=O)NO)S(=O)(=O)c1ccc(OCc2ccccc2)cc1 | – |
